# Article PMC4340684 (Bioorganic & medicinal chemistry, 2015)
# Legend:
# recombinant rat HSL [1] = biological target: T1, recombinant rat HSL (Rattus norvegicus, UniProt P15304); assay: HSL lipase assay; assay type: biochemical; details: for times more potent than the corresponding cis isomer: chain lengths of 12–18 carbon atoms
# T1 sequence (P15304 1-768 isoform P15304-2): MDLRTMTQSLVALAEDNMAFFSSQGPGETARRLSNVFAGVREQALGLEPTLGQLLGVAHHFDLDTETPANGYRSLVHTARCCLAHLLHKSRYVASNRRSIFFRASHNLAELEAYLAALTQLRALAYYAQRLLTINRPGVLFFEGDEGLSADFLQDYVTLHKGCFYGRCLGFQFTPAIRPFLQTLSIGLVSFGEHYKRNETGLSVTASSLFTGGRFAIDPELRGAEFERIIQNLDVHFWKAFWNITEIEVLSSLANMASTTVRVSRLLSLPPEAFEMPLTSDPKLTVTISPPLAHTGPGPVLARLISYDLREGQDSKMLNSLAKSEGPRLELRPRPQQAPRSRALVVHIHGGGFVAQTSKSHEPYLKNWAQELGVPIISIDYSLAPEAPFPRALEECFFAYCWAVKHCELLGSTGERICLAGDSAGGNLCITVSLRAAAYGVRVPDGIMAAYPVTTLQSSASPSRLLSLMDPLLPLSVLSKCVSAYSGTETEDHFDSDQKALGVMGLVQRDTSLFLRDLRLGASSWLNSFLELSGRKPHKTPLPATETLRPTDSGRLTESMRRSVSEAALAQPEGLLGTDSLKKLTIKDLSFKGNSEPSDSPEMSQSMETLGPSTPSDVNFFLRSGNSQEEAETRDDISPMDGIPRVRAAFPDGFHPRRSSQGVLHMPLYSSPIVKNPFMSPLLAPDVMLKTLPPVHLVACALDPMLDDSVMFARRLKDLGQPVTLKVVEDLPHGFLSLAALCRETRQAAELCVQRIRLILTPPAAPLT
# recombinant rat HSL [2] = biological target: T1, recombinant rat HSL; assay: Determination of rate constants for binding and inactivation of HSL; assay type: biochemical; details: fit to Eqn 2; no preincubation, 37 °C
# Outline: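 Baculovirus/Sf9-expressed rat HSL, Ni-NTA purified. Inhibitor in PC/PI (3:1) liposomes with 500 μM triolein plus 3H-triolein; pH 7.4 buffer, 0.2% BSA. Enzyme added directly at 37 °C; samples every 3–5 min for 30 min, 3H-oleate extracted, scintillation counted. Activity–time data at several inhibitor concentrations fit to Eqn 1 (kobs, k−2); normalized activity fit to Eqn 2 (KI, k2).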
SMILES,times more potent than the corresponding cis isomer (recombinant rat HSL [1]),also measured
CCCCCCCCCCCCCCCCCC[C@H]1CC[P@@](=O)(OC)OC(C)=C1C(=O)OC [12b],2–6 times,
CCCCCCCCCCCCCCCCO[P@]1(=O)OC[C@H]2COC(=O)C2=C(C)O1 [Cyclipostin P 4b],,fold weaker IC50 of the less potent diastereomer vs the more potent diastereomer (recombinant rat HSL [1]): 16 fold
"CCCCCCCCCCCCCCCCO[P@]1(=O)CC[C@@H]2COC(=O)C2=C(C)O1 (racemic) [Cyclipostin P Phosphonate 6a, (±)-(3R(S),5aR(S))-3-(hexadecyloxy)-1-methyl-4,5,5a,6-tetrahydrofuro[3,4-e][1,2]oxaphosphepin-8(3H)-one 3-oxide]",,fold less potent than the other bicyclic phosphonate analogs (recombinant rat HSL [1]; vs about 400 nM): about 10 fold
CCCCCCCCCCCCCCCC[C@H]1CC[P@@](=O)(OC)OC(C)=C1C(=O)OC [11b],2–6 times,
CCCCCCCCCCCC[C@H]1CC[P@@](=O)(OC)OC(C)=C1C(=O)OC [10b],2–6 times,
CCCCCCCCCCCCCCCCO[P@]1(=O)OC[C@@H]2COC(=O)C2=C(C)O1 [Cyclipostin P 4a],,k2 (forward rate constant for inactivation) (recombinant rat HSL [2]): 0.2 min⁻¹
